The target in series [1] is fast skeletal myosin-2 isoforms isolated from rabbit psoas muscle (Oryctolagus cuniculus, UniProt Q28641). The series is described as follows: Actin-activated steady-state ATPase inhibition, rabbit psoas skeletal myosin. Format: biochemical. The procedure, abridged:
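Rabbit psoas S1 made by α-chymotrypsin digestion (0.25 mg/ml, 10 min, 25°C), stopped with 3 mM PMSF, then purified on MonoS. Assayed by NADH-PK/LDH coupled ATPase at 25°C for 15 min: 0.5 mM ATP, 25 μM F-actin, 10 mM MOPS pH 7.0, 4 mM MgCl2. Rate read at 340 nm by linear regression; inhibitor at varied concentrations, 1% DMSO.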

In a further series the test system is TA98. Briefly: Ames MPF reverse mutagenicity assay, TA98. Format: cell-based, S.typhimurium. To be noted: absence and presence of rat liver S9 fraction. In outline: (§1)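 Ames MPF reverse mutagenicity run per kit instructions on Salmonella TA98 and TA100. Each strain tested without and with phenobarbital/β-naphthoflavone-induced rat liver S9 fraction.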
Series [2] has as its target expressed human β-cardiac myosin (Homo sapiens, UniProt P12883). Briefly: Actin-activated steady-state ATPase inhibition, expressed human β-cardiac myosin. Format: biochemical. In outline: (§2)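 Steady-state actin-activated ATPase measured by NADH-PK/LDH coupled assay at 25°C for 15 min. Buffer: 10 mM MOPS pH 7.0, 4 mM MgCl2, 2 mM β-mercaptoethanol, with 0.5 mM ATP, 25 μM F-actin, 1 mM PEP, 200 μM NADH and 2% PK/LDH. NADH decrease followed at 340 nm; activity taken from linear regression of absorbance over time. Inhibitor added at varied concentrations in DMSO (1% final).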

In series [3] the test system is 23 human hormone nuclear receptors (HNR). Briefly: SelectScreen Nuclear Receptor Profiling. Format: binding. The note with it: 5 μM; 23 receptors. The procedure, abridged:
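Outsourced SelectScreen binding profile on 23 human hormone nuclear receptors; test compound at 5 μM. Mean ± SEM, n = 2.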

For series [4], the system named is spastic rats after pyramidal tract lesion. The series is described as follows: Spastic cerebral palsy rat model, cylinder assay. Format: in vivo. The note with it: Rat-B and C, three and five hours after oral 20 mg/kg treatment.
The target of a further series is NM2B (Homo sapiens, UniProt P35580). The series is described as follows: Actin-activated steady-state ATPase inhibition, NM2B. Format: biochemical. The note with it: even at extremely high concentrations. The procedure, abridged: as §2
NM2B, sequence (P35580 1-782): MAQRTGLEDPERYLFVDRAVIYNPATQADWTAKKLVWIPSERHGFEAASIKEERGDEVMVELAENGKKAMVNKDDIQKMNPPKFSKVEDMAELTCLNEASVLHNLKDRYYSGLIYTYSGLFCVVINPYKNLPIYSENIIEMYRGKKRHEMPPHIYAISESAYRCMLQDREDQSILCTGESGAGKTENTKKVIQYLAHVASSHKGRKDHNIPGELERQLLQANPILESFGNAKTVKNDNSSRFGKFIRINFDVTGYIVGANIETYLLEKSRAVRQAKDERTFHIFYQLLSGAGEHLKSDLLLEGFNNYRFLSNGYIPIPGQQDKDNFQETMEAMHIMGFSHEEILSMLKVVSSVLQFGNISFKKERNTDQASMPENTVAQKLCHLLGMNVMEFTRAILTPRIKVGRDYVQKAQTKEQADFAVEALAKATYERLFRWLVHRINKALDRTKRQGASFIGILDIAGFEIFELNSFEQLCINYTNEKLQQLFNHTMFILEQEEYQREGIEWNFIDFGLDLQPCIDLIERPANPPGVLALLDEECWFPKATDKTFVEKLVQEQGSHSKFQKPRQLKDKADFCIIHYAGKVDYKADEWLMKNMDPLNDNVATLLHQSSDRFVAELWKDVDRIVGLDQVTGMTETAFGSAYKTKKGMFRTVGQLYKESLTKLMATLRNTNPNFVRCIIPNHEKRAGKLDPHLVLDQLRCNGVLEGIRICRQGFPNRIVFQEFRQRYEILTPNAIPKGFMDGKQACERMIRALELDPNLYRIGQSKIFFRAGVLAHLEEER
The subject of series [5] is spastic rats after pyramidal tract lesion. Briefly: Spastic cerebral palsy rat model, open-field gait analysis. Format: in vivo. To be noted: for ratio of left turns: Rat-A, 15% before. In outline: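 Spasticity induced in rats by stereotaxic injection of 15 μl ethanol into the left pyramidal tract (ML −0.8, AP −10, DV 9.7 mm from dura). Rats filmed for 15 min in an 80×80 cm open field with transparent floor, with deep-learning 3D paw tracking. Gait parameters Z-scored and run through PCA. Falls and cramps normalised to distance. Oral 15 or 20 mg/kg; recorded before and 1-21 h after dosing.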

In series [6] the test system is cardiovascular and respiratory functions of rats. Briefly: Non-invasive measurement of cardiovascular and respiratory functions. Format: in vivo. To be noted: rat. The procedure, abridged:
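Anaesthetised rats had the neck trimmed for a size-matched collar sensor of a non-invasive pulse oximeter. Recorded heart rate, pulse distention (local blood flow), breath rate and oxygen saturation after test compound or SBECD vehicle. Monitored 60-600 min; maximal signal deflection taken; 1-4 animals per dose.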

Series [7] concerns rat hindleg isometric force. The series is described as follows: Isometric force measurement of rat hindleg. Format: in vivo.
The test system of the next series is Caco-2. Briefly: Caco-2 permeability assay. Format: in vitro ADME. To be noted: faster transfer in the absorptive direction over the excretive direction. In outline:
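Outsourced Caco-2 permeability, measured apical-to-basolateral and basolateral-to-apical, in the presence of two transporter inhibitors. Mean ± SD, n = 2.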
For orientation: Passage across Caco-2 layers is used to estimate intestinal permeability.

The subject of series [8] is human adult dermal fibroblast (hDFa). The series is described as follows: CyQUANT LDH Cytotoxicity assay, dermal fibroblasts. Format: cell-based. To be noted: 20 μM and 50 μM, 48 and 120 hours. In outline: (§3)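 LDH release (CyQUANT kit, per manufacturer) from human adult dermal and lung fibroblasts. Cells exposed to 20 or 50 μM test compound for 48 and 120 h.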
Series [9] has as its target human non-muscle myosin-2C (NM2C) (Homo sapiens, UniProt Q7Z406). Briefly: Actin-activated steady-state ATPase inhibition, NM2C wild type. Format: biochemical. To be noted: wild-type form. The procedure, abridged:
as §2

Series [10] relates to skeletal myosin samples from m.vastus lateralis. Briefly: Actin-activated ATPase inhibition, human m. vastus lateralis biopsy myosin. The note with it: patient-derived biopsies; 56% fast isoforms. Format: biochemical.
A further series relates to 484 kinases. The series is described as follows: SelectScreen Kinase Profiling panel. To be noted: 5 μM. Format: biochemical, human. In outline: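 Outsourced SelectScreen panel of wild-type and common mutant human kinases; test compound at 5 μM. Mean ± SEM, n = 2.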
Series [11] relates to human adult lung (hLFa) fibroblast. Briefly: CyQUANT LDH Cytotoxicity assay, lung fibroblasts. Format: cell-based. To be noted: 20 μM and 50 μM, 48 and 120 hours. The procedure, abridged:
as §3

In series [12] the test system is 186 different human G-protein-coupled-receptors (GPCRs). The series is described as follows: gpcrMAX panel. The note with it: 5 μM; 186 GPCRs. Format: cell-based. The procedure, abridged: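 gpcrMAX service panel of 186 human GPCRs from 60 families, read in both agonist and inhibition modes; test compound at 5 μM. Mean ± SEM, n = 2.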
A short description of series [13]: Concentration measurement from tissue samples. Format: in vivo. To be noted: rat. The procedure, abridged:
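Male Wistar rats (200-250 g) dosed i.p. or orally, over-anaesthetised; tissues collected and frozen at −80°C. Extracts chloroform-dried, taken up in 50/50 water-acetonitrile, sonicated, centrifuged, then ultracentrifuged (60,000 rpm, 10°C, 60 min). HPLC-MS on RP-18 column, isocratic 50% H2O (0.1% TFA)/50% ACN (0.09% TFA), 0.5 ml/min. Quantified from 400 nm peak area against a calibration curve.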

The target of a further series is hERG potassium channel (Homo sapiens, UniProt Q12809). Briefly: Predictor hERG Fluorescence Polarization Assay. Format: binding. The note with it: up to 5 μM. The procedure, abridged:
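Outsourced hERG fluorescence-polarisation binding assay, test compound up to 5 μM. Mean ± SEM, n = 2.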

The next series has as its target NM2A (Homo sapiens, UniProt P35579). Briefly: Actin-activated steady-state ATPase inhibition, NM2A. Format: biochemical. To be noted: even at extremely high concentrations. In outline: as §2
Series [14] concerns the target slow skeletal/β-cardiac myosin isolated from left ventricle of porcine heart (Sus scrofa, UniProt P79293). The series is described as follows: Actin-activated steady-state ATPase inhibition, porcine cardiac myosin. Format: biochemical. To be noted: even at extremely high concentrations.
The next series addresses NM2C^F490L variant (Homo sapiens, UniProt Q7Z406, F490L). Briefly: Actin-activated steady-state ATPase inhibition, NM2C F490L variant. Format: biochemical. To be noted: expressed variant. The procedure, abridged: as §2
Series [15] concerns skeletal myosin samples from m.soleus. Briefly: Actin-activated ATPase inhibition, human m. soleus biopsy myosin. Format: biochemical. To be noted: patient-derived biopsy; 28% fast isoforms.
A further series deals with smooth muscle myosin-2 (Gallus gallus, UniProt P10587). Briefly: Actin-activated steady-state ATPase inhibition, smooth muscle myosin. Format: biochemical, chicken. To be noted: even at extremely high concentrations. The procedure, abridged: as §2
The target in series [16] is β-cardiac myosin isolated from human heart left ventricle (Homo sapiens, UniProt P12883). The series is described as follows: Actin-activated ATPase inhibition, human heart left ventricle myosin. Format: biochemical. The procedure, abridged:
as §2

For a further series, the system named is TA100. Briefly: Ames MPF reverse mutagenicity assay, TA100. Format: cell-based, S.typhimurium. To be noted: absence and presence of rat liver S9 fraction. In outline:
as §1

expressed human β-cardiac myosin, sequence (P12883 85-778 limits assumed): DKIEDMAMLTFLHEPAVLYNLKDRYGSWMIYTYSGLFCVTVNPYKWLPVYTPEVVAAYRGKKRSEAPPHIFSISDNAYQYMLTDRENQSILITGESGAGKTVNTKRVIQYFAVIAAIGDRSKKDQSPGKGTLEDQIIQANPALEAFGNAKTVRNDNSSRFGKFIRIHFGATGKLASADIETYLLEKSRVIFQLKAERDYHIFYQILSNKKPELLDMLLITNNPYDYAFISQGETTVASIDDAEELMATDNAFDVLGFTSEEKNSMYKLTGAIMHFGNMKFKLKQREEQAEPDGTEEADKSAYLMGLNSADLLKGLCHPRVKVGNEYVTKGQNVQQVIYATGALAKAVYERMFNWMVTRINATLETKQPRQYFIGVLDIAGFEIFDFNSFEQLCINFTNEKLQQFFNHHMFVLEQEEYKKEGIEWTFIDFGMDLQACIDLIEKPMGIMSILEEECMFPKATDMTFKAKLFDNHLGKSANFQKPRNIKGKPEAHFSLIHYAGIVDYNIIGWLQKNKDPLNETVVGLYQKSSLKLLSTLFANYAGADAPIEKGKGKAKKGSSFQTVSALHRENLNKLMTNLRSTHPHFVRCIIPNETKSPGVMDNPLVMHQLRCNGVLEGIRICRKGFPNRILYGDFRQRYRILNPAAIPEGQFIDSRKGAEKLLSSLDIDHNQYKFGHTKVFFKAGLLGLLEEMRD
expressed human β-cardiac myosin, sequence (P08590 whole entry partner): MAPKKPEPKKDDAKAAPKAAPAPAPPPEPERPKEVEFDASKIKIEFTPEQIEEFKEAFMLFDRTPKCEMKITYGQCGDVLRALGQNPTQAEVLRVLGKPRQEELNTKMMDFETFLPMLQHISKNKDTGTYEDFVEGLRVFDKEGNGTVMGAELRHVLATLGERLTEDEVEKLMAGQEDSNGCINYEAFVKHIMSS
β-cardiac myosin isolated from human heart left ventricle, sequence (P12883 85-778 limits assumed): as the sequence (P12883 85-778 limits assumed) above
β-cardiac myosin isolated from human heart left ventricle, sequence (P08590 whole entry partner): as the sequence (P08590 whole entry partner) above
hERG potassium channel, sequence (Q12809 whole entry): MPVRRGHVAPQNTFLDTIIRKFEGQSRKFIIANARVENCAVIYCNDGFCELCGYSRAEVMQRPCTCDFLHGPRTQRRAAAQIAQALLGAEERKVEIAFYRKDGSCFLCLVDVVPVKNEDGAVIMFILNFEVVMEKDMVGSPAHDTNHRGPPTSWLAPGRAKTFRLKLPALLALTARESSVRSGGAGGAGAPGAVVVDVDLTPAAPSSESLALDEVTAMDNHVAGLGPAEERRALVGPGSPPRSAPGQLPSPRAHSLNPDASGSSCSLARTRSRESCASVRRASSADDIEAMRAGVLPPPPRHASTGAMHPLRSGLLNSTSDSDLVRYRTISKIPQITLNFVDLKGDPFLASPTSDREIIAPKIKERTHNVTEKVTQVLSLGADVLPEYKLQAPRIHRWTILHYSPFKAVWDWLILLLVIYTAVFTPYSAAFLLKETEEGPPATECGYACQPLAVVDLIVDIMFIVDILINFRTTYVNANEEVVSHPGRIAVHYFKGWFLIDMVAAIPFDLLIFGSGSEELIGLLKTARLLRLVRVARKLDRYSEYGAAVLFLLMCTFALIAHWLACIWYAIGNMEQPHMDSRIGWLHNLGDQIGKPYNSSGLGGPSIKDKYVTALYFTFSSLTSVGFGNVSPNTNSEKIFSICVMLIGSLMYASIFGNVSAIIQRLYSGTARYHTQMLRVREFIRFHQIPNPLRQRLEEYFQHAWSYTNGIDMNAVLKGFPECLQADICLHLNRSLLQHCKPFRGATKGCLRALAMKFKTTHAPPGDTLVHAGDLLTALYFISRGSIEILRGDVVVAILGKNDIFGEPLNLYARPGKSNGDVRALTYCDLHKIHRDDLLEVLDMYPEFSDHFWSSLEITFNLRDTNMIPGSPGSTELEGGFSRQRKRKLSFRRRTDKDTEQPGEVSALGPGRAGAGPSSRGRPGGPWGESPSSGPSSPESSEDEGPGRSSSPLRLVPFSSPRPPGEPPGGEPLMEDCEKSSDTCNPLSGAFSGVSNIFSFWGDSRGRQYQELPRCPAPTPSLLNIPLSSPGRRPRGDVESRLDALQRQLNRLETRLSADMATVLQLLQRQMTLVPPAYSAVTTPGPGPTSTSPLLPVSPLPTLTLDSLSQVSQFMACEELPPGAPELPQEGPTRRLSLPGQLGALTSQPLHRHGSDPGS
slow skeletal/β-cardiac myosin isolated from left ventricle of porcine heart, sequence (P79293 85-778 limits assumed): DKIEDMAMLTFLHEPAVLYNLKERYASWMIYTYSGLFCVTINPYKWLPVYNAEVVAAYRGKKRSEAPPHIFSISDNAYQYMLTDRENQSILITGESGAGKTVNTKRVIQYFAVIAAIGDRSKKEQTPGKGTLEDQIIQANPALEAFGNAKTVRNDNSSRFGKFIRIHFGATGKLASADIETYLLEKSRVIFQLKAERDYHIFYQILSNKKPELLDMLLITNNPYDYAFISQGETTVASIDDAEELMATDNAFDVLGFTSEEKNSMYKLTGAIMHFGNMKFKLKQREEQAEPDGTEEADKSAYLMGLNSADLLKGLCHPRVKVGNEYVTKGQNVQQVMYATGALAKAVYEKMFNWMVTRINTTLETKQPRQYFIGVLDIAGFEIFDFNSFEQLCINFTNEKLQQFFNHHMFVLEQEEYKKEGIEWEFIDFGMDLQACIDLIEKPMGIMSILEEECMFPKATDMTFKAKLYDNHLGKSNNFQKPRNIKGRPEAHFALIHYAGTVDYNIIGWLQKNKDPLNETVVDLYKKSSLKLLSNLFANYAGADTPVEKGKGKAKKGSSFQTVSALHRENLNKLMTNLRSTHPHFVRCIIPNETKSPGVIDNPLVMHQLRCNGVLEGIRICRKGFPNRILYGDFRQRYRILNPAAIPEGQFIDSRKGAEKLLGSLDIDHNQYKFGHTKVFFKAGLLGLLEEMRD
NM2A, sequence (P35579 1-775): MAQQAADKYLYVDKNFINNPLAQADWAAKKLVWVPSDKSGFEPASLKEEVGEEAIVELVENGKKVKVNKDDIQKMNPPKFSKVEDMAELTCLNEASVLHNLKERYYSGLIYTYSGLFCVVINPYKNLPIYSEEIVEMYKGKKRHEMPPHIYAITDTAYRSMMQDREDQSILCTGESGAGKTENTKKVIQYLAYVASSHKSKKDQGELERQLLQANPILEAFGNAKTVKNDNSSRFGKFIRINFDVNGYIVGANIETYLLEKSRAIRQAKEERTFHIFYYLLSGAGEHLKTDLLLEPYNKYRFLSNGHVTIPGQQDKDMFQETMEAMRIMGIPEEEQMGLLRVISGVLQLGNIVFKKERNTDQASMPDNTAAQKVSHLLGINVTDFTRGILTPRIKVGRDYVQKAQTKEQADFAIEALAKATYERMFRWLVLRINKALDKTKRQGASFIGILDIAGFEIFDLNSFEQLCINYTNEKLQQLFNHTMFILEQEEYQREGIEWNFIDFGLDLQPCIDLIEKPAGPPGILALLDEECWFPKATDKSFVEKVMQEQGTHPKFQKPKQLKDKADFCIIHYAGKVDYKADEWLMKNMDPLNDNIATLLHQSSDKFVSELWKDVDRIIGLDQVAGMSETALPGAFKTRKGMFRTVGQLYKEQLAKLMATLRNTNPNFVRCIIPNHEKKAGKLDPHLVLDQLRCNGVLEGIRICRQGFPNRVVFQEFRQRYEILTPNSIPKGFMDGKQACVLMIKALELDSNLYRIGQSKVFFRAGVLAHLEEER

For the compound `Cc1cc2c(s1)N=C1N(c3ccc(N4CCOCC4)cc3)CC[C@@]1(O)C2=O` [MPH-220], in [1], the “ATPase inhibition of fast skeletal myosin (selectivity, in words)” value is recorded as “selective inhibition”. Further, the “mutagenicity, frameshift (TA98)” value in the series on TA98 is listed as “Lack of mutagenicity”. In addition, in series [2], the “ATPase activity inhibition of expressed human β-cardiac myosin” value is reported as “essentially unaffected”. In [3], the “effect on hormone nuclear receptors” value is given as “remained unaffected”. Further, the “standing up in the cylinder, wall touches with both forepaws” value in [4] is given as “same number of events as their healthy littermates”. For the same compound, the “ATPase activity inhibition of NM2B” value at NM2B is “did not inhibit”. In addition, the “ratio of left turns” value in series [5] (40 minutes after 15 mg/kg treatment) stood at 38%. Also, in series [5] (three hours after 15 mg/kg treatment), the “ratio of left turns” value amounted to 51%. The “relative frequency of random falling and spontaneous cramping” value in series [5] (Rat-C, 20 mg/kg, open field test) is reported as “decreased drastically”. Further, in [5] (Rat-D, 20 mg/kg), the “persistence of enhanced gait functions” value is given as “persistent for five hours”. Besides, in [5] (global PCA, 20 mg/kg oral), the “PC1 scores (major gait component)” value is “significantly decreased” and the “time of maximal effect on PC1 scores” value was 3 h. The “effect on cardiovascular and respiratory functions” value in series [6] (18 mg/kg) was “neither 13 mg/kg MPH-188 (H) nor 18 mg/kg MPH-220 (I) had any significant effect”. For the same compound, the “cardiac and respiratory functions versus excipient control” value in series [6] (10-hour experiments under anesthesia) was “neither cardiac nor respiratory functions differed significantly”. In addition, the “maximum decrease in heart rate and blood flow parameters” value in series [6] (10-hour-long anesthesia) is at most 25%. The cardiac function result in [6] (concentration range effective in force relaxation) was “not perturbed”. For the same compound, the “isometric force decrease τi.p.” value in [7] (18 mg/kg, intraperitoneal injection in 200 μl DMSO, anesthetized rats) was 34 min. Besides, in series [7] (18 mg/kg, oral in 30% SBECD), the “leg phase before force decrease, corresponding to absorption” value was 17 min. The “isometric force decrease τp.o.” value in series [7] (18 mg/kg, orally through gavage tube in 30% SBECD, anesthetized rats) stood at 53 min. Besides, the “persistence of decreased force” value in series [7] (rat hindleg, oral treatment) was “more than 10 hours”. The Caco-2 permeability result in the series on Caco-2 was “highly permeable”. In addition, the “cytotoxicity (LDH)” value in series [8] is reported as “not toxic”. Also, in series [9], the “ATPase activity inhibition of NM2C” value is recorded as “not inhibited”. Moreover, in series [10], the “ATPase inhibition of m.vastus lateralis myosin sample” value worked out at 70%. The same compound gave a kinase inhibition in the series with 484 kinases of at most 20%. Besides, in [11], the “cytotoxicity (LDH)” value was “not toxic”. The “GPCR inhibition or activation” value in series [12] was at most 30%. For the same compound, in [13], the “concentration in the diaphragm” value was “much lower compared to other striated muscle samples” and the “concentration in the liver” value is listed as “only temporarily elevated”. Also, in [13] (after 3 hours), the “concentration in target muscles relative to the inhibitory constant [IC50]” value is recorded as 10 fold; the “elimination from blood and other tissues” value is given as “completely eliminated”. The “concentration in cardiac tissue” value in series [13] (high doses (up to 130 mg/kg)) was in the range of 3000 to 7000 nM. The “accumulation in skeletal muscle samples over other tissues” value in series [13] (versus brain, heart, kidney and blood) is listed as “few-fold accumulation”. For the same compound, on hERG potassium channel, the “hERG potassium channel inhibition” value was “did not observe inhibition”. At NM2A, the “ATPase activity inhibition of NM2A” value was “did not inhibit”. Also, the “ATPase activity inhibition of cardiac myosin” value in series [14] is given as “did not inhibit”. The “ATPase sensitivity of NM2C F490L variant” value on NM2C^F490L variant is listed as “became sensitive”. In addition, in series [15], the “ATPase inhibition of m.soleus myosin sample” value came out at 29%. Besides, the “ATPase activity inhibition of smooth muscle myosin-2” value at smooth muscle myosin-2 was “did not inhibit”. Besides, the “ATPase inhibition of human heart left ventricle β-cardiac myosin (in words)” value in [16] was “unaffected”. For the same compound, the “mutagenicity, base-pair substitution (TA100)” value in the series with TA100 is “Lack of mutagenicity”.
Take `Cc1ccc2c(c1)C(=O)C1(O)CCN(c3ccccc3)C1=N2` (stereo not drawn) [blebbistatin, reference compound]: the “ATPase activity inhibition of expressed human β-cardiac myosin” value in series [2] is reported as “completely blocked”. The “ATPase inhibition of m.vastus lateralis myosin sample” value in [10] was “more than 90%”. In addition, the “ATPase activity reduction of human cardiac myosin sample” value in series [16] (human heart left ventricle) is “more than 90%”.
As to `Cc1ccc2c(c1)C(=O)[C@]1(O)CCN(c3ccc(N)cc3)C1=N2` [AmBleb, para-aminoblebbistatin, reference compound], the “time to death due to heart failure” value in [6] (16 mg/kg) was at most 15 min.
